Here are results for 19 compounds from ChEMBL document CHEMBL1137121, “Oxamides as novel NR2B selective NMDA receptor antagonists” (Bioorg Med Chem Lett, 2004).

Activity calls are given as the source filed them. The calls are words filed in the database; no cut-off is given here.

For assay [1], the target named is Glutamate NMDA receptor; GRIN1/GRIN2B (Homo sapiens, UniProt Q05586+Q13224). The assay can be described thus: Inhibition of NMDA-evoked increased intracellular [Ca2+] in cells expressing NR1/NR2B receptor. The assay is classed as cell-based.
Glutamate NMDA receptor; GRIN1/GRIN2B, sequence (Q13224 whole entry, other chains not shown): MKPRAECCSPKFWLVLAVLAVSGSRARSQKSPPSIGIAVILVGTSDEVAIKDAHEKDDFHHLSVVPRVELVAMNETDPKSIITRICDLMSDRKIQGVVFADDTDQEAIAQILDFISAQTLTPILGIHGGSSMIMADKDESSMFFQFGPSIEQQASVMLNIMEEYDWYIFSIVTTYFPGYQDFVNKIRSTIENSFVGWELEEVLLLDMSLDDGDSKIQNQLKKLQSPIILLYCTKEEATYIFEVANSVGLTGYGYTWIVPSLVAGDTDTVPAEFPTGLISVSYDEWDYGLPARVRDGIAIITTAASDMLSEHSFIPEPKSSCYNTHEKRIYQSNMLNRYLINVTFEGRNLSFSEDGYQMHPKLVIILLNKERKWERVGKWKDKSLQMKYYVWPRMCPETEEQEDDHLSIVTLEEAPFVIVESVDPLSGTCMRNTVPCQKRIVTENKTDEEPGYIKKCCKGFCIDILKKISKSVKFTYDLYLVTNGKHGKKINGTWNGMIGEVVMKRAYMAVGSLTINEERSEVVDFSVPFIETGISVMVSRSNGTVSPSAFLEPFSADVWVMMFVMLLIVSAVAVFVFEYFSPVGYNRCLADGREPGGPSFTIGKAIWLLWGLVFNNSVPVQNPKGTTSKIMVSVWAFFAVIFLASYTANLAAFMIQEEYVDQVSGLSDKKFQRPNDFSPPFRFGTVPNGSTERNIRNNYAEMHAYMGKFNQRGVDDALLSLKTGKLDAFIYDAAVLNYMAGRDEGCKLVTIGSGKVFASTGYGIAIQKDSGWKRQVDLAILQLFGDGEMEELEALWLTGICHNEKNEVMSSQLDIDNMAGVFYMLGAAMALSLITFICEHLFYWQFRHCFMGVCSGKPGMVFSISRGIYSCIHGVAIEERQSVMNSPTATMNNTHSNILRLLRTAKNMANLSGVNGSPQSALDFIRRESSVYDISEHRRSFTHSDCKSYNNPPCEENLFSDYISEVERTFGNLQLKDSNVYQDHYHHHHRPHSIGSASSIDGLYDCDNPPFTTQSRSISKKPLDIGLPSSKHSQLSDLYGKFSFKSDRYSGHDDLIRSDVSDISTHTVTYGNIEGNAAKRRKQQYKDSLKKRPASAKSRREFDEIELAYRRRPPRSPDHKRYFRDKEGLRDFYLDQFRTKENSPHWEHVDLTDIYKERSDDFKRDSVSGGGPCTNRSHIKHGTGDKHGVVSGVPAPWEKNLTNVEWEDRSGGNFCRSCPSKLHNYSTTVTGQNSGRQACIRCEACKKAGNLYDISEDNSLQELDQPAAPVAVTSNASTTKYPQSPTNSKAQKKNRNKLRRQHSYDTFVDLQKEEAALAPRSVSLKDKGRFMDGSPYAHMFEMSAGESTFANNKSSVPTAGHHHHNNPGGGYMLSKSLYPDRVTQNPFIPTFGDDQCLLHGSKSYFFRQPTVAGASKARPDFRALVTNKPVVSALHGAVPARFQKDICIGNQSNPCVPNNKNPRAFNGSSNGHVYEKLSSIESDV
Assay [2] concerns Mus musculus. The assay can be described thus: In vivo analgesic activity was tested using formalin test in mouse upon p.o. administration; IA is inactive. The assay is classed as functional, organism-based. The method, boiled down:
(§1)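 Mice were pretreated orally with the compound suspended in 5% Tween-80, then given formalin into the hindpaw. Licking was counted 20–25 min after the formalin injection. Percentage inhibition was calculated for each dose, and the dose giving a half-maximal effect (ED50) was determined.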

For assay [3], the system named is Mus musculus. The assay can be described thus: In vivo analgesic activity was tested using formalin test in mouse upon i.p. administration. Type of assay: functional. Conditions: ip. An outline of the steps:
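Mice were pretreated intraperitoneally before formalin injection into the hindpaw. Licking behaviour was counted 20–25 min after the formalin injection. Percentage inhibition was calculated per dose, and the ED50 (the dose producing a half-maximal effect) was derived.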

In assay [4] the target is Glutamate [NMDA] receptor. The assay can be described thus: Inhibition of [3H]-Ro-25-6981 binding to NMDA receptor. The assay is classed as protein-complex assay.
Assay [5] has as its system Mus musculus. The assay can be described thus: In vivo analgesic activity was tested using formalin test in mouse upon p.o. administration. Type of assay: functional. The note with it: po. The method, boiled down:
as §1

In assay [6] the test system is Mus musculus. The assay can be described thus: In vivo analgesic activity was tested using formalin test in mouse upon s.c. administration. Type of assay: functional. Conditions: sc.

In assay [1], `Cc1ccc(CC2(O)CCN(CCOc3ccc(O)cc3)CC2)cc1` had an IC50 of 5 nM. Besides, the ED50 entry with Mus musculus [2] is “inactive”. In the assay on Mus musculus [3], this compound came in with an ED50 of 5.9 mg/kg.

Turning to `Cc1ccc(CC2CCN(C(=O)C(=O)Nc3ccc4c(c3)OCC(=O)N4)CC2)cc1`, the IC50 in assay [1] came to 18 nM; in assay [4], 17 nM. Besides, in the assay with Mus musculus [5], the ED50 was 10 mg/kg.

For `O=C(Nc1ccc2[nH]c(=O)sc2c1)C(=O)N1CCC(Cc2ccccc2)CC1`, the IC50 was determined as 9 nM in assay [1] and 17 nM in assay [4]. The compound further had an ED50 in the assay with Mus musculus [5] of 0.4 mg/kg.

`Cc1ccc(OC2CCN(C(=O)C(=O)Nc3ccc4[nH]c(=O)sc4c3)CC2)cc1`: the IC50 in assay [1] was 8 nM; in assay [4], 17 nM. Also, the 50% effect level with Mus musculus [5] (ED50) was put at a dose of 0.2 mg/kg.

Regarding `O=C1Nc2ccc(NC(=O)C(=O)N3CCC(Cc4ccccc4)CC3)cc2CO1`, the IC50 is 29 nM in assay [1] and 139 nM in assay [4]. Besides, the ED50 in the assay on Mus musculus [5] is below 0.1 mg/kg.

`O=C(Nc1ccc2[nH]c(=O)oc2c1)C(=O)N1CCC(Cc2ccc(F)cc2)CC1` [RADIPRODIL]: the IC50 is 4 nM in assay [1] and 6 nM in assay [4]. In addition, it took a dose of 7.7 mg/kg to reach the 50% effect level in the assay on Mus musculus [5] (ED50).

In the assay on Mus musculus [5], `O=c1[nH]c2ccc([S+]([O-])CCN3CCC(Cc4ccc(F)cc4)CC3)cc2o1` (configuration not stated) [BESONPRODIL] showed an ED50 of 2.4 mg/kg.

For the compound `O=C(Nc1ccc2[nH]c(=O)[nH]c2c1)C(=O)N1CCC(Oc2ccc(Cl)cc2)CC1`, the IC50 was determined as 8 nM in assay [1] and 26 nM in assay [4]. This compound yielded an ED50 in the assay with Mus musculus [5] above 20 mg/kg.

`O=C(Nc1ccc2[nH]c(=O)[nH]c2c1)C(=O)N1CCC(Cc2ccc(F)cc2)CC1`: the IC50 in assay [1] came to 2 nM; in assay [4] it was 5 nM. This compound returned an ED50 in the assay with Mus musculus [5] above 20 mg/kg.

On to `C[C@@H]([C@@H](O)c1ccc(O)cc1)N1CCC(O)(c2ccccc2)CC1` [TRAXOPRODIL], for which the ED50 in the assay on Mus musculus [5] and with Mus musculus [6] was above 20 mg/kg each time.

Turning to `O=C(Nc1ccc(O)cc1)C(=O)N1CCC(Cc2ccccc2)CC1`, the IC50 in assay [1] amounted to 31 nM; in assay [4] it was 16 nM. For the same compound, in the assay on Mus musculus [5], the ED50 was 9.4 mg/kg.

On to `O=C(CCN1CCC(Cc2ccc(F)cc2)CC1)c1ccc2nc(O)oc2c1`, for which the values for the IC50 in assay [1] and in assay [4] were 48 nM and 8 nM, respectively. The compound also registered an ED50 in the assay with Mus musculus [5] of 3.7 mg/kg.

For the compound `C[C@@H](CN1CCC(Cc2ccccc2)CC1)[C@@H](O)c1ccc(O)cc1`, in the assay on Mus musculus [2], the ED50 result is “inactive”. In addition, the ED50 with Mus musculus [3] was 5.1 mg/kg.

As to `O=C(Nc1ccc2[nH]c(=O)oc2c1)C(=O)N1CCC(Oc2ccc(Cl)cc2)CC1`, the values for the IC50 in assay [1] and in assay [4] were 7 nM and 40 nM, respectively. In addition, the ED50 with Mus musculus [5] amounted to 4.4 mg/kg.

For the compound `O=C(c1cc2cc(O)ccc2[nH]1)N1CCC(Cc2ccccc2)CC1`, the IC50 in assay [1] was found to be 42 nM. The compound also returned a median effective dose (ED50) with Mus musculus [5] of 1.4 mg/kg.

As for `O=C(Nc1ccc2[nH]c(=O)oc2c1)C(=O)N1CCC(Cc2ccccc2)CC1`, the IC50 in assay [1] was determined as 3 nM; in assay [4], 8 nM. This compound also registered an ED50 in the assay on Mus musculus [5] of 0.9 mg/kg.

Take `O=C(Nc1ccc2[nH]c(=O)[nH]c2c1)C(=O)N1CCC(Cc2ccccc2)CC1`: the figures for the IC50 in assay [1] and in assay [4] were 6 nM and 4 nM, respectively. The ED50 in the assay with Mus musculus [5] was 14 mg/kg.

On to `Cc1ccc(OC2CCN(C(=O)C(=O)Nc3ccc4nc(S)[nH]c4c3)CC2)cc1`, for which the IC50 in assay [1] is 10 nM; in assay [4], 131 nM. Besides, the ED50 in the assay with Mus musculus [5] is above 20 mg/kg.

As for `Cc1ccc(CC2CCN(C(=O)C(=O)Nc3ccc4c(c3)CC(=O)N4)CC2)cc1`, the IC50 was found to be 15 nM in assay [1] and 54 nM in assay [4]. Besides, the 50% effect level in the assay with Mus musculus [5] (ED50) was put at a dose of 0.5 mg/kg.

As usually defined, the IC50 is the point on the concentration scale where inhibition reaches its midpoint. High values mean lower potency, low ones higher potency. The ED50 is the midpoint of the dose-response relation.
